inhibition, Ratio and AD50 data for 3 compounds are collected here from ChEMBL document CHEMBL3244038, “Synthesis and analgesic activity of human beta-endorphin” (1977).

For assay [1], the system named is Mus musculus. Description: Analgesic activity in icv dosed ICR mouse assessed as inhibition of heat stimulus-induced tail flick response measured for 30 to 60 mins. Type of assay: functional, organism-based. The essentials:
(§1)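 Male ICR mice, 25-30 g. Peptide given icv (5 µl) over a dose range of 0.09-0.38 µg/mouse. Tail-flick latency was measured against noxious heat with a 10 s cutoff. Control latency was the mean of two pre-drug readings. Percent analgesia = (T1−T0)/(T2−T0)×100. For line 2, naloxone 1 mg/kg sc was given 10 min after the peptide. Mean ± SEM.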

In assay [2] the test system is Mus musculus. Description: Analgesic activity in ICR mouse assessed as inhibition of heat stimulus-induced tail flick response at 0.38 ug, icv administered opiate antagonist naloxone at 10 mins post compound treatment measured for 30 to 60 mins. Format: functional, organism-based. The method in brief: as §1
The test system of assay [3] is Mus musculus. Description: Analgesic activity in icv dosed ICR mouse assessed as inhibition of thermal stimulus-induced response by hot-plate test in presence of opiate antagonist naloxone. Format: functional, organism-based.
The test system of assay [4] is Mus musculus. The assay can be described thus: Analgesic activity in ICR mouse assessed as inhibition of acetic acid-induced writhing response at 0.38 ug, icv administered 5 mins prior to acetic acid challenge measured for 15 mins. Format: functional, organism-based. The essentials:
(§2)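 Male ICR mice, 25-30 g. Peptide given icv (5 µl) 5 min before i.p. 0.6% acetic acid (0.1 ml/10 g body weight). Writhes counted over 15 min.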
(In general: In writhing tests, fewer writhes than in controls are read as antinociception.)

Assay [5] deals with Mus musculus. Description: Analgesic activity in opiate antagonist naloxone-treated ICR mouse assessed as inhibition of acetic acid-induced writhing response at 0.38 ug, icv administered 5 mins prior to acetic acid challenge measured for 15 mins. Format: functional, organism-based. The method in brief: as §2
For assay [6], the system named is Mus musculus. The assay can be described thus: Analgesic activity in iv dosed ICR mouse assessed as inhibition of heat stimulus-induced tail flick response measured for 20 to 30 mins. Type of assay: functional, organism-based. The method in brief:
(§3)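 Male ICR mice, 25-30 g. Peptide given iv via the tail vein at 9.4, 18.8 or 28.2 mg/kg. Tail-flick latency to heat with a 10 s cutoff. Percent analgesia calculated against the pre-drug control latency. For line 10, naloxone hydrochloride 1 mg/kg sc was given 5 min before 20.1 mg/kg peptide. Mean ± SEM.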

Assay [7] deals with Mus musculus. Description: Analgesic activity in opiate antagonist naloxone hydrochloride-treated ICR mouse assessed as inhibition of heat stimulus-induced tail flick response at 20.1 mg/kg, iv measured for 20 to 30 mins. Also on record: dose 20.1 mg/kg. Format: functional, organism-based. The method in brief:
as §3

The subject of assay [8] is Mus musculus. Description: Potency index, ratio of morphine AD50 to compound AD50 for analgesic activity in icv dosed ICR mouse assessed as inhibition of heat stimulus-induced tail flick response. Type of assay: functional.
Assay [9] is filed under the species Mus musculus. The assay can be described thus: Potency index, ratio of morphine AD50 to compound AD50 for analgesic activity in ICR mouse assessed as inhibition of thermal stimulus-induced response by hot-plate test. Type of assay: functional. (Thermal pain tests record how soon the animal reacts.)
Assay [10] has as its system Mus musculus. The assay can be described thus: Potency index, ratio of morphine AD50 to compound AD50 for analgesic activity in icv dosed ICR mouse assessed as inhibition of acetic acid-induced writhing response. Type of assay: functional.
For assay [11], the system named is Mus musculus. The assay can be described thus: Potency index, ratio of morphine AD50 to compound AD50 for analgesic activity in iv dosed ICR mouse assessed as inhibition of heat stimulus-induced tail flick response. Type of assay: functional.
Assay [12] deals with Mus musculus. The assay can be described thus: Analgesic activity in icv dosed ICR mouse assessed as inhibition of thermal stimulus-induced response by hot-plate test. Format: functional, organism-based. The method in brief:
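Male ICR mice, 25-30 g. Peptide given icv (5 µl). Hot-plate latency with a 60 s cutoff. Control latency was the mean of two pre-drug readings, with test latencies at various times after injection. Percent analgesia = (T1−T0)/(T2−T0)×100.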

Assay [13] deals with Mus musculus. The assay can be described thus: Analgesic activity in icv dosed ICR mouse assessed as 50% inhibition of heat stimulus-induced tail flick response measured for 60 to 90 mins. Type of assay: functional. The method in brief: (§4)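 Male ICR mice, 25-30 g. Tail-flick latency to heat with a 10 s cutoff. A twofold increase in latency over the pre-drug control was the quantal criterion. AD50 with 95% confidence limits by Litchfield-Wilcoxon.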

Assay [14] relates to Mus musculus. Description: Analgesic activity in icv dosed ICR mouse assessed as 50% inhibition of thermal stimulus-induced response measured for 60 to 90 mins by hot-plate test. Format: functional. The essentials: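 Male ICR mice, 25-30 g. Peptide given icv (5 µl). Hot-plate latency with a 60 s cutoff. A twofold increase over the control latency (mean of two pre-drug readings) was the quantal criterion. AD50 with 95% confidence limits by Litchfield-Wilcoxon.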

Assay [15] deals with Mus musculus. The assay can be described thus: Analgesic activity in icv dosed ICR mouse assessed as 50% inhibition of acetic acid-induced writhing response administered 5 mins prior to acetic acid challenge measured for 60 to 90 mins. Format: functional.
In assay [16] the test system is Mus musculus. Description: Analgesic activity iv dosed ICR mouse assessed as 50% inhibition of heat stimulus-induced tail flick response measured for 60 to 90 mins. Format: functional. The essentials:
as §4

Active and inactive are the calls of the source.

As to `CC[C@H](C)[C@H](NC(=O)[C@H](C)NC(=O)[C@H](CC(N)=O)NC(=O)[C@H](CCCCN)NC(=O)[C@H](Cc1ccccc1)NC(=O)[C@H](CC(C)C)NC(=O)[C@@H](NC(=O)[C@@H](NC(=O)[C@H](CC(C)C)NC(=O)[C@@H]1CCCN1C(=O)[C@@H](NC(=O)[C@H](CCC(N)=O)NC(=O)[C@H](CO)NC(=O)[C@H](CCCCN)NC(=O)[C@H](CCC(=O)O)NC(=O)[C@H](CO)NC(=O)[C@@H](NC(=O)[C@H](CCSC)NC(=O)[C@H](Cc1ccccc1)NC(=O)CNC(=O)CNC(=O)[C@@H](N)Cc1ccc(O)cc1)[C@@H](C)O)[C@@H](C)O)C(C)C)[C@@H](C)O)C(=O)N[C@H](C(=O)N[C@@H](CCCCN)C(=O)N[C@@H](CC(N)=O)C(=O)N[C@@H](C)C(=O)N[C@@H](Cc1ccc(O)cc1)C(=O)N[C@@H](CCCCN)C(=O)N[C@@H](CCCCN)C(=O)NCC(=O)N[C@@H](CCC(=O)O)C(=O)O)[C@@H](C)CC`, the inhibition result in the assay on Mus musculus [1] and with Mus musculus [6] was “Dose-dependent effect” each time. Besides, the inhibition entry with Mus musculus [2], with Mus musculus [3], in the assay on Mus musculus [5] and with Mus musculus [7] was “inactive” each time. Besides, the inhibition result with Mus musculus [4] and with Mus musculus [12] was “Active” throughout. Moreover, the Ratio with Mus musculus [8] is given as 48.4; in the assay listed under Mus musculus [9] it was 32.8; in the assay with Mus musculus [10], 17.3; with Mus musculus [11] it was 3.4.

`CN1CC[C@]23c4c5ccc(O)c4O[C@H]2[C@@H](O)C=C[C@H]3[C@H]1C5` [MORPHINE]: the AD50 was found to be 0.026 nmol with Mus musculus [13], 0.031 nmol with Mus musculus [14], 0.026 nmol in the assay on Mus musculus [15] and 3.32 µmol/kg in the assay on Mus musculus [16].

H-YGGFMTSEKSQTPLVTLFKNAIIKNAHKKGQ-OH: the Ratio in the assay on Mus musculus [8] is listed as 33; in the assay listed under Mus musculus [9], 17.5; in the assay on Mus musculus [10] it was 19.5; with Mus musculus [11], 3.5.
